Calls of active or inactive are those of the source. The calls are words filed in the database; no cut-off is given here.
Assays:
[1] = test system: Human papillomavirus; assay: Antiviral activity against HPV 18 infected in mouse 3T3 cells assessed as decrease in viral DNA after 48 hrs by qRT-PCR analysis; format: functional, organism-based, human papillomavirus 18; settings: NIH3T3, 48 h
In short: (§1)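 Assays run side by side over a range of polyamide concentrations for two days. Pseudo IC50 and IC90 are the polyamide concentrations that give a 50% or 90% drop in viral DNA.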

[2] = test system: Human papillomavirus; assay: Antiviral activity against HPV 16 infected in mouse 3T3 cells assessed as decrease in viral DNA after 48 hrs by qRT-PCR analysis; format: functional, organism-based, Human papillomavirus 16; settings: NIH3T3, 48 h; in short: as §1
[3] = test system: human papillomavirus 18; assay: Binding affinity to HPV 18 5'-TAGTCATTTT-3' LCR DNA (7609 to 7618 nucleotides) after 4 hrs by DNase I footprinting assay
In short: (§2)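 Kd values derived from DNase I footprinting of HPV18 LCR DNA, each run at least in triplicate. Sites are read as the polyamide binding block flanked by 5 nt on each side.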

[4] = test system: Human papillomavirus; assay: Antiviral activity against HPV 31 infected in mouse 3T3 cells assessed as decrease in viral DNA after 48 hrs by qRT-PCR analysis; format: functional, organism-based, Human papillomavirus type 31; settings: NIH3T3, 48 h; in short: as §1
[5] = Binding affinity to HPV 18 CTTTGGCGCATATAA GGCGC LCR DNA (7585 to 7594 nucleotides) after 4 hrs by DNase I footprinting assay; parameters: species or system human papillomavirus 18; in short: as §2
[6] = (§3) Binding affinity to HPV 18 CCTGG TATTAGTCAT TTTCC LCR DNA (7606 to 7615 nucleotides) after 4 hrs by DNase I footprinting assay; parameters: species or system human papillomavirus 18; in short: as §2
[7] = test system: human papillomavirus 18; assay: as §3; in short: as §2
[8] = Binding affinity to HPV 18 ACATA TTTTGAACAA TTGGC LCR DNA (7559 to 7568 nucleotides) after 4 hrs by DNase I footprinting assay; parameters: species or system human papillomavirus 18; in short: as §2
[9] = test system: human papillomavirus 18; assay: Binding affinity to HPV 18 CCT GGT ATTAG TCATT TTCCTG TCCAGGT LCR DNA (7619 to 7626 nucleotide) at 5 nM after 4 hrs by DNase I footprinting assay; in short: as §2
[10] = test system: human papillomavirus 18; assay: Binding affinity to HPV 18 CCT GG TATTAGTCATTTTCCTG TCCA G GT LCR DNA (7606 to 7615 nucleotide) at 50 nM after 4 hrs by DNase I footprinting assay; in short: as §2
[11] = test system: human papillomavirus 18; assay: Binding affinity to (7619 nucleotide) of HPV 18 CCT GGT ATTAG TCATT TTCCTG TCCAGGT LCR DNA at 5 nM after 4 hrs by DNase I footprinting assay; in short: as §2

Row | Compound | IC50 [1] [nM] | IC90 [1] [nM] | IC50 [2] [nM] | IC90 [2] [nM] | Activity [3] | IC50 [4] [nM] | IC90 [4] [nM] | Kd [5] [nM] | Kd [6] [nM] | Activity [7] | Kd [8] [nM] | Activity [9] | Activity [10] | Activity [11]
1 | CN(CCCN)CCCNC(=O)CCNC(=O)c1cc(NC(=O)c2cc(NC(=O)c3cc(NC(=O)c4cc(NC(=O)CCNC(=O)c5cc(NC(=O)c6cc(NC(=O)CCCNC(=O)c7cc(NC(=O)c8cc(NC(=O)c9cc(NC(=O)CCNC(=O)c%10cc(NC(=O)c%11cc(NC(=O)c%12nc(N=C(N)N)cn%12C)cn%11C)cn%10C)cn9C)cn8C)cn7C)cn6C)cn5C)cn4C)cn3C)cn2C)cn1C | 200 | 900 | 100 | 380 | Active | 140 | 800 | 2.2 | 1 | Active | 1 | Active | – | –
2 | CN(CCCN)CCCNC(=O)CCNC(=O)c1cc(NC(=O)c2cc(NC(=O)c3cc(NC(=O)c4cc(NC(=O)CCNC(=O)c5cc(NC(=O)c6cc(NC(=O)CCCNC(=O)c7cc(NC(=O)c8cc(NC(=O)c9cc(NC(=O)CCNC(=O)c%10cc(NC(=O)c%11cc(NC(=O)c%12nc(N=C(N(C)C)N(C)C)cn%12C)cn%11C)cn%10C)cn9C)cn8C)cn7C)cn6C)cn5C)cn4C)cn3C)cn2C)cn1C | 200 | > 10000 | 300 | > 10000 | – | 130 | 900 | 3.2 | 1.2 | Active | 1.1 | – | Active | inactive
3 | CN(CCCN)CCCNC(=O)CCNC(=O)c1cc(NC(=O)c2cc(NC(=O)c3cc(NC(=O)CCNC(=O)c4cc(NC(=O)c5cc(NC(=O)c6cc(NC(=O)CCNC(=O)c7cc(NC(=O)c8cc(NC(=O)CCNC(=O)c9cc(NC(=O)c%10cc(NC(=O)CCCNC(=O)c%11cc(NC(=O)c%12cc(NC(=O)c%13cc(NC(=O)CCNC(=O)c%14cc(NC(=O)c%15cc(NC(=O)c%16nccn%16C)cn%15C)cn%14C)cn%13C)cn%12C)cn%11C)cn%10C)cn9C)cn8C)cn7C)n(C)c6)n(C)c5)n(C)c4)n(C)c3)n(C)c2)n(C)c1 | 56 | 1500 | 36 | 350 | – | 30 | 510 | – | – | – | – | – | – | –
4 | CN(CCCN)CCCNC(=O)CCNC(=O)c1cc(NC(=O)c2cc(NC(=O)c3cc(NC(=O)c4cc(NC(=O)CCNC(=O)c5cc(NC(=O)c6cc(NC(=O)CCCNC(=O)c7cc(NC(=O)c8cc(NC(=O)c9cc(NC(=O)CCNC(=O)c%10cc(NC(=O)c%11cc(NC(=O)c%12nccn%12C)cn%11C)cn%10C)cn9C)cn8C)cn7C)cn6C)cn5C)cn4C)cn3C)cn2C)cn1C | 700 | > 10000 | 100 | 1100 | Active | 100 | 1000 | 2.7 | 0.9 | Active | 0.9 | – | – | –
